# From ChEMBL document CHEMBL1124772, “Synthesis and anticonvulsant activity of 1-phenylcyclohexylamine analogues” (J Med Chem, 1990)
# Legend:
# Mus musculus [1] = species: Mus musculus; assay: TI value is the ratio between TD50 and ED50; type: functional
# Summary of the method: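 Ratio TD50/MES ED50. Both values from ip dosing in male Swiss mice (25–30 g), 0.9% NaCl carrier. Five to 10 doses, eight mice per dose; each value by log-probit analysis.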
# Mus musculus [2] = assay: Evaluated for anticonvulsant activity (ED50) by maximal electroshock (MES) seizure test in mouse by intraperitoneal administration.; type: functional
# Summary of the method: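 Protection means no tonic-extensor component. Five to 10 doses, eight mice per dose; ED50 with 95% confidence limits by log-probit analysis. Compounds given as HCl salts, one as a methiodide.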
# Glutamate NMDA receptor = assay: Evaluated in vitro binding affinity against PCP receptor using [3H]TCP as radioligand in rat brain membranes; type: cell membranes
# Mus musculus [3] = assay: Evaluated for anticonvulsant activity (TD50) by motor toxicity assay in mouse by intraperitoneal administration.; type: functional; conditions: ip
# Summary of the method: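 Male Swiss mice (25–30 g), ip in 0.9% NaCl carrier. Five to 10 doses, eight mice per dose; TD50 with 95% confidence limits by log-probit analysis. Compounds given as HCl salts, one as a methiodide.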
# Mus musculus [4] = assay: Evaluated for anticonvulsant activity (TD50) by motor toxicity assay in mouse by intraperitoneal administration; range is 40.6-54.8; type: functional; conditions: ip
Compound,TI (Mus musculus [1]),MES ED50 (Mus musculus [2]),Ki (Glutamate NMDA receptor),TD50 (Mus musculus [3]),TD50 (Mus musculus [4])
CNC1(c2ccccc2)CCCCC1.Cl,0.34,4.62 mg/kg,347 nM,1.56 mg/kg,
C[N+](C)(C)C1(c2ccccc2)CCCCC1.[I-],,>64 mg/kg,14300 nM,> 64 mg/kg,
Cl.NC1(c2cccc(C(F)(F)F)c2)CCCCC1,0.66,24.31 mg/kg,8400 nM,16 mg/kg,
Cl.NC1(c2cccc(OCc3ccccc3)c2)CCCCC1,2.28,29.41 mg/kg,10600 nM,67 mg/kg,
C[C@H]1CCC[C@](N)(c2ccccc2)C1.Cl,,26.38 mg/kg,502 nM,54.8 mg/kg,
Cl.NC1(c2cccc(O)c2)CCCCC1,1.21,35.25 mg/kg,222 nM,42.7 mg/kg,
COc1ccc(C2(N)CCCCC2)cc1.Cl,2.39,32.67 mg/kg,121000 nM,77.9 mg/kg,
Cl.NC1(c2ccccc2)CCCC1,3.49,18.52 mg/kg,10500 nM,64.6 mg/kg,
Cl.NC1(c2ccccc2F)CCCCC1,2.67,22.93 mg/kg,10700 nM,61.2 mg/kg,
CCC(N)(CC)c1ccccc1.Cl,1.35,31.23 mg/kg,6000 nM,42.1 mg/kg,
Cl.NC1(c2ccc3ccccc3c2)CCCCC1,1.82,16.91 mg/kg,34000 nM,30.9 mg/kg,
c1ccc(C2(N3CCCCC3)CCCCC2)cc1 [PHENCYCLIDINE],0.93,3.1 mg/kg,60 nM,2.9 mg/kg,
Cl.NC1(c2ccccc2C(F)(F)F)CCCCC1,1.29,30.36 mg/kg,12400 nM,39.2 mg/kg,
Cl.NC1(c2c(F)c(F)c(F)c(F)c2F)CCCCC1,1.21,33.81 mg/kg,10000 nM,37.9 mg/kg,
Cl.NC1(c2cccc(F)c2)CCCCC1,2.15,9.36 mg/kg,675 nM,20.2 mg/kg,
Cl.NCC1(c2ccccc2)CCCCC1,1.87,27.7 mg/kg,5100 nM,51.9 mg/kg,
CCCCC1(N)CCCCC1.Cl,,>40.6 mg/kg,,,40.6 mg/kg
Cl.NC1(c2ccccc2)CCCCC1,2.31,7.04 mg/kg,527 nM,16.3 mg/kg,
C[C@@H]1CCCC[C@]1(N)c1ccccc1.Cl (racemic),2.05,16.87 mg/kg,1600 nM,34.6 mg/kg,
Cl.NC1(Cc2ccccc2)CCCCC1,1.95,34.52 mg/kg,16000 nM,67.2 mg/kg,

Compound,TI (Mus musculus [1]),MES ED50 (Mus musculus [2]),Ki (Glutamate NMDA receptor),TD50 (Mus musculus [3]),TD50 (Mus musculus [4])
Cl.NC1(c2ccccc2)CCCCCC1,2.18,19.73 mg/kg,2600 nM,43 mg/kg,
Cl.NC1(c2ccc(-c3ccccc3)cc2)CCCCC1,1.42,18.81 mg/kg,86000 nM,26.7 mg/kg,
Cc1ccc(C2(N)CCCCC2)cc1.Cl,,>74 mg/kg,7300 nM,> 74 mg/kg,
CSc1cccc(C2(N)CCCCC2)c1.Cl,1.94,32.88 mg/kg,2420 nM,63.7 mg/kg,
C[C@H]1CCC[C@@](N)(c2ccccc2)C1.Cl,3.04,8.01 mg/kg,1640 nM,24.3 mg/kg,
COc1cccc(C2(N)CCCCC2)c1.Cl,1.45,14.78 mg/kg,563 nM,21.4 mg/kg,
Cc1ccccc1C1(N)CCCCC1.Cl,1.46,4.93 mg/kg,7800 nM,7.19 mg/kg,
C[C@H]1CC[C@@](N)(c2ccccc2)CC1.Cl,2.05,33.75 mg/kg,8400 nM,69.3 mg/kg,
C[C@H]1CCCC[C@]1(N)c1ccccc1.Cl (racemic),0.74,8.01 mg/kg,2000 nM,5.92 mg/kg,
Cl.NC1(c2cccs2)CCCCC1,0.47,10.5 mg/kg,145 nM,4.99 mg/kg,
COc1ccccc1C1(N)CCCCC1.Cl,2.84,11.11 mg/kg,850 nM,31.6 mg/kg,
Cl.NC1(c2cc3ccccc3c3ccccc23)CCCCC1,1.28,16.02 mg/kg,27500 nM,20.6 mg/kg,
C[C@@H]1CCC[C@](N)(c2ccccc2)C1.Cl,2.69,20.86 mg/kg,1200 nM,56.1 mg/kg,
CSc1ccc(C2(N)CCCCC2)cc1.Cl,1.89,40.8 mg/kg,43000 nM,77.1 mg/kg,
C[C@@H]1CCC[C@@](N)(c2ccccc2)C1.Cl,1.98,8.04 mg/kg,8000 nM,15.9 mg/kg,
CN(C)C1(c2ccccc2)CCCCC1.Cl,2.32,4.86 mg/kg,722 nM,11.3 mg/kg,
CSc1ccccc1C1(N)CCCCC1.Cl,1.12,26.18 mg/kg,820 nM,29.3 mg/kg,
Cc1cccc(C2(N)CCCCC2)c1.Cl,1.37,19.11 mg/kg,592 nM,26.2 mg/kg,
C[C@H]1CC[C@](N)(c2ccccc2)CC1.Cl,3.44,13.53 mg/kg,1100 nM,46.6 mg/kg,
Cl.NC1(c2ccc(F)cc2)CCCCC1,0.9,26.18 mg/kg,923 nM,23.4 mg/kg,
